B1: Osa-1-4 twister ribozyme (parent)
chain: CCGCCUAACACUGCCAAUGCCGGUCCCAAGCCCGGAUAAAAGUGGAGGGGGCGG

Variants of: B1
Assay: self-cleavage, relative activity (ratio to wild type); higher = more cleavage; co-transcriptional
Method in brief: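 The 48 positions downstream of the cleavage site in a 54-nucleotide Oryza sativa twister ribozyme template were synthesised at 97 % wild-type base and 1 % of each other base. The template was transcribed in vitro at 37 °C for 2 h, with self-cleavage allowed during transcription. Reads with or without upstream sequence after deep sequencing marked cleavage status, and relative activity is fraction cleaved normalised to wild type.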

Point of comparison: CCGCCUAACACUGCCAGUGCCGGUUCCAAGCCCGGAUAAAAGUGGAGGGGGCGG [A17G C25U], self-cleavage 0.87. Against it:
- CCGCCUAACACUGCCAGUGCCGGUCCCAAGCCCGGAUAUAAGUGGAGGGGGCGG [A17G A39U] — higher, 0.95
- CCGCCUAACACUGCCAGUGCCGGUCCCAAGCCCGGAUAGAAGUGGAGGGGGCGG [A17G A39G] — higher, 0.94
- CCGCCUAACACUGCCACUGCCGGGCCCAAGCCCGGAUAAAAGUGGAGGGGGCGG [A17C U24G] — lower, 0.02
- CCGCCUAACACUGCCACUGCCGGACCCAAGCCCGGAUAAAAGUGGAGGGGGCGG [A17C U24A] — lower, 0.03
- CCGCCUAACACUGCCACUGCCGGCCCCAAGCCCGGAUAAAAGUGGAGGGGGCGG [A17C U24C] — lower, 0.05
- CCGCCUAACACCGCCACUGCCGGUCCCAAGCCCGGAUAAAAGUGGAGGGGGCGG [A17C U12C] — lower, 0.08
- CCGCCUAACACAGCCACUGCCGGUCCCAAGCCCGGAUAAAAGUGGAGGGGGCGG [A17C U12A] — lower, 0.15
- CCGCCUAACACGGCCACUGCCGGUCCCAAGCCCGGAUAAAAGUGGAGGGGGCGG [A17C U12G] — lower, 0.18
- CCGCCUAACACUGCCACUGCCGGUCCCAAGCCCGGAUAAAAGUGGAGGAGGCGG [A17C G49A] — lower, 0.05
- CCGCCUAACACUGCCACUGCCGGUCCCAAGCCCGGAUAAAAGUGGAGGUGGCGG [A17C G49U] — lower, 0.05
- CCGCCUAACACUGCCACUGCCGGUCCCAAGCCCGGAUAAAAGUGGAGGCGGCGG [A17C G49C] — lower, 0.04
- CCGCCUAACACUGCCAGUGCCGGUCCCAAGCCCGGAUCAAAGUGGAGGGGGCGG [A17G A38C] — higher, 0.96
- CCGCCUAACACUGCCAGUGCCGGUCCCAAGCCCGGAUUAAAGUGGAGGGGGCGG [A17G A38U] — higher, 0.97
- CCGCCUAACACUGCCAGUGCCGGUCCCAAGCCCGGAUGAAAGUGGAGGGGGCGG [A17G A38G] — higher, 0.99
- CCGCCUAACACUGCCAGUGCCGGUCCAAAGCCCGGAUAAAAGUGGAGGGGGCGG [A17G C27A] — lower, 0.35
- CCGCCUAACACUGCCAGUGCCGGUCCGAAGCCCGGAUAAAAGUGGAGGGGGCGG [A17G C27G] — lower, 0.13
- CCGCCUAACACUGCCAGUGCCGGUCCUAAGCCCGGAUAAAAGUGGAGGGGGCGG [A17G C27U] — lower, 0.29
- CCGCCUAUCACUGCCAGUGCCGGUCCCAAGCCCGGAUAAAAGUGGAGGGGGCGG [A17G A8U] — lower, 0.49
- CCGCCUAGCACUGCCAGUGCCGGUCCCAAGCCCGGAUAAAAGUGGAGGGGGCGG [A17G A8G] — lower, 0.63
- CCGCCUACCACUGCCAGUGCCGGUCCCAAGCCCGGAUAAAAGUGGAGGGGGCGG [A17G A8C] — lower, 0.12
- CCGCCUAACACUGCCAGUGCCGGUCCCAAGCACGGAUAAAAGUGGAGGGGGCGG [A17G C32A] — lower, 0.07
- CCGCCUAACACUGCCAGUGCCGGUCCCAAGCGCGGAUAAAAGUGGAGGGGGCGG [A17G C32G] — lower, 0.15
- CCGCCUAACACUGCCAGUGCCGGUACCAAGCCCGGAUAAAAGUGGAGGGGGCGG [A17G C25A] — lower, 0.21
- CCGCCUAACACUGCCAGUGCCGGUGCCAAGCCCGGAUAAAAGUGGAGGGGGCGG [A17G C25G] — lower, 0.13
- CCGCCUAACACUGCCAGUGCCGGUCCCAAGCCCGGGUAAAAGUGGAGGGGGCGG [A17G A36G] — higher, 0.99
- CCGCCUAACACUGCCAGUGCCGGUCCCAAGCCCGGUUAAAAGUGGAGGGGGCGG [A17G A36U] — higher, 1.01
- CCGCCUAACACUGCCAGUGCCGGUCCCAAGCCCGGCUAAAAGUGGAGGGGGCGG [A17G A36C] — lower, 0.82
- CCGCCUAACACUGCCACUGCCGGUCCCAAGCCCGGAUAAAAGUGGAGGGAGCGG [A17C G50A] — lower, 0.51
- CCGCCUAACACUGCCACUGCCGGUCCCAAGCCCGGAUAAAAGUGGAGGGUGCGG [A17C G50U] — lower, 0.86
- CCGCCUAACACUGCCACUGCCGGUCCCAAGCCCGGAUAAAAGUGGAGGGCGCGG [A17C G50C] — higher, 0.9
- CCGCCUAACACUGCCAGUGCCGGUCGCAAGCCCGGAUAAAAGUGGAGGGGGCGG [A17G C26G] — lower, 0.12
- CCGCCUAACACUGCCAGUGCCGGUCACAAGCCCGGAUAAAAGUGGAGGGGGCGG [A17G C26A] — lower, 0.08
- CCGCCUAACACUGCCAGUGCCGGUCUCAAGCCCGGAUAAAAGUGGAGGGGGCGG [A17G C26U] — higher, 0.88
- CCGCCUAACACUGCGAGUGCCGGUCCCAAGCCCGGAUAAAAGUGGAGGGGGCGG [A17G C15G] — lower, 0.71
- CCGCCUAACACUGCUAGUGCCGGUCCCAAGCCCGGAUAAAAGUGGAGGGGGCGG [A17G C15U] — lower, 0.71
- CCGCCUAACACUGCAAGUGCCGGUCCCAAGCCCGGAUAAAAGUGGAGGGGGCGG [A17G C15A] — lower, 0.78
- CCGCCUAACACUGCCACUGCCGGUCCCAAGCCCGGAGAAAAGUGGAGGGGGCGG [A17C U37G] — lower, 0.81
- CCGCCUAACACUGCCACUGCCGGUCCCAAGCCCGGAAAAAAGUGGAGGGGGCGG [A17C U37A] — lower, 0.41
- CCGCCUAACACUGCCACUGCCGGUCCCAAGCCCGGACAAAAGUGGAGGGGGCGG [A17C U37C] — lower, 0.85
- CCGCCUAACACUGCCAGUGCCGGUCCCAAGCCCGGAUAAACGUGGAGGGGGCGG [A17G A41C] — higher, 0.9
- CCGCCUAACACUGCCAGUGCCGGUCCCAAGCCCGGAUAAAGGUGGAGGGGGCGG [A17G A41G] — higher, 0.94
- CCGCCUAACACUGCCAGUGCCGGUCCCAAGCCCGGAUAAAUGUGGAGGGGGCGG [A17G A41U] — higher, 0.94
- CCGCCUAACAAUGCCAGUGCCGGUCCCAAGCCCGGAUAAAAGUGGAGGGGGCGG [A17G C11A] — lower, 0.5
- CCGCCUAACAUUGCCAGUGCCGGUCCCAAGCCCGGAUAAAAGUGGAGGGGGCGG [A17G C11U] — lower, 0.68
- CCGCCUAACAGUGCCAGUGCCGGUCCCAAGCCCGGAUAAAAGUGGAGGGGGCGG [A17G C11G] — lower, 0.3
- CCGCCUAACACUGCCAGUGCCGGUCCCAAGUCCGGAUAAAAGUGGAGGGGGCGG [A17G C31U] — higher, 0.9
- CCGCCUAACACUGCCAGUGCCGGUCCCAAGACCGGAUAAAAGUGGAGGGGGCGG [A17G C31A] — lower, 0.05
- CCGCCUAACACUGCCAGUGCCGGUCCCAAGGCCGGAUAAAAGUGGAGGGGGCGG [A17G C31G] — lower, 0.22

Source: the RNAGym collection of RNA variant scans (doi:10.1002/anie.201605470)
